Experimental data published in ChEMBL document CHEMBL1142175, “Activities of antimicrobial peptides and synergy with enrofloxacin against Mycoplasma pulmonis” (2007).
Values after ≈ are worked out from the molar mass of the structure shown. Active and inactive are the calls of the source. The rule behind the calls is not given here. Starred links: 1 amine or outer side, 2 acyl side, 3 side chain; linkers in the order of their positions; H or OH if unused. Positions of bridges follow the written chain, without caps; N, C: chain ends. Non-standard residues stand in square brackets, D forms with d. Residues, ends and D or L forms follow the SMILES beside them. X1 = CC(C)CCCCCCCCC[C@H](CC(=O)[*:1])O[*:2]; Orn = NCCC[C@H](N)C(=O)O

Assays:
[1] = tested on: Mycoplasma pulmonis; assay: Antibacterial activity against 10^6 CFU/ml growth-phase Mycoplasma pulmonis MpUR1.1 assessed as viable cell count after 2 hrs relative to control; assay type: functional; conditions: Mycoplasmopsis pulmonis
Summary of the method: (§1)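 Time-kill on log-phase cells, about 10^6 CFU/ml in Hayflick broth, exposed to a single drug concentration at 37°C. Aliquots were taken at 1, 2 or 24 h, serially diluted and plated for viable counts. Counts were expressed as percent of the untreated culture. Values are the mean of two independent experiments.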

[2] = tested on: Mycoplasma pulmonis; assay: Antibacterial activity against 10^6 CFU/ml log-phase Mycoplasma pulmonis MpUR1.1 assessed as viable cell count at 0.4 uM after 24 hrs relative to control; assay type: functional, Mycoplasmopsis pulmonis; summary of the method: as §1
[3] = tested on: Mycoplasma pulmonis; assay: Ratio of MBC to MIC for Mycoplasma pulmonis MpUR1.1; assay type: functional, Mycoplasmopsis pulmonis
Summary of the method: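 MIC came from broth microdilution at 10^6 CFU/ml in Hayflick medium with 5% horse serum. Twofold dilutions ran from 0.4 to 100 µM, with phenol red read-out at 48 h. MBC came from plating after exposure (peptides 2 h, enrofloxacin 24 h) on solid medium at 37°C under anaerobic conditions. MBC was the concentration killing 99.9% of cells, with colonies read at 4 to 5 days.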

[4] = tested on: Mycoplasma pulmonis; assay: Antibacterial activity against 10^6 CFU/ml log-phase Mycoplasma pulmonis MpUR1.1 assessed as viable cell count at 0.4 uM after 1 hr relative to control; assay type: functional, Mycoplasmopsis pulmonis; summary of the method: as §1
[5] = tested on: Mycoplasma pulmonis; assay: Antibacterial activity against 10^6 CFU/ml Mycoplasma pulmonis MpUR1.1 assessed as viable cell count after 2 hrs; assay type: functional; conditions: Mycoplasmopsis pulmonis
Summary of the method: (§2)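 For bactericidal testing, cells were exposed to peptides for 2 h or enrofloxacin for 24 h, then plated on solid medium at 37°C under anaerobic conditions. Colonies were read after 4 to 5 days. MBC was the lowest concentration killing 99.9% of cells. Triplicate.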

[6] = tested on: Mycoplasma pulmonis; assay: Antibacterial activity against 10^6 CFU/ml Mycoplasma pulmonis MpUR1.1 after 48 hrs; assay type: functional; conditions: Mycoplasmopsis pulmonis
Summary of the method: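 Mycoplasmas seeded at 10^6 CFU/ml in Hayflick medium with 5% horse serum, with twofold serial drug dilutions (0.4 to 100 µM). Growth was followed by phenol red colour change. MIC was the lowest concentration giving complete growth inhibition at 48 h. Triplicate.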

[7] = tested on: Mycoplasma pulmonis; assay: Antibacterial activity against 10^6 CFU/ml log-phase Mycoplasma pulmonis MpUR1.1 assessed as viable cell count at 6.25 uM after 1 hr relative to control; assay type: functional, Mycoplasmopsis pulmonis; summary of the method: as §1
[8] = tested on: Mycoplasma pulmonis; assay: Antibacterial activity against 10^6 CFU/ml log-phase Mycoplasma pulmonis MpUR1.1 assessed as viable cell count at 6.25 uM after 24 hrs relative to control; assay type: functional, Mycoplasmopsis pulmonis; summary of the method: as §1
[9] = tested on: Mycoplasma pulmonis; assay: Antibacterial activity against 10^6 CFU/ml Mycoplasma pulmonis MpUR1.1 assessed as viable cell count after 24 hrs; assay type: functional; conditions: Mycoplasmopsis pulmonis; summary of the method: as §2
[10] = tested on: Mycoplasma pulmonis; assay: Antibacterial activity against 10^6 CFU/ml log-phase Mycoplasma pulmonis MpUR1.1 assessed as viable cell count at 3.12 uM after 1 hr relative to control; assay type: functional, Mycoplasmopsis pulmonis; summary of the method: as §1
[11] = tested on: Mycoplasma pulmonis; assay: Antibacterial activity against 10^6 CFU/ml log-phase Mycoplasma pulmonis MpUR1.1 assessed as viable cell count at 3.12 uM after 24 hrs relative to control; assay type: functional, Mycoplasmopsis pulmonis; summary of the method: as §1
[12] = tested on: Mycoplasma pulmonis; assay: Antibacterial activity against 10^6 CFU/ml log-phase Mycoplasma pulmonis MpUR1.1 assessed as viable cell count at 25 uM after 24 hrs relative to control; assay type: functional, Mycoplasmopsis pulmonis; summary of the method: as §1
[13] = tested on: Mycoplasma pulmonis; assay: Antibacterial activity against 10^6 CFU/ml log-phase Mycoplasma pulmonis MpUR1.1 assessed as viable cell count at 25 uM after 1 hr relative to control; assay type: functional, Mycoplasmopsis pulmonis; summary of the method: as §1

| MIC [6] | SMILES | Activity [1] | Activity [2] | Ratio [3] | Activity [4] | MBC [5] | Activity [7] | Activity [8] | MBC [9] | Activity [10] | Activity [11] | Activity [12] | Activity [13] |
| --- | --- | --- | --- | --- | --- | --- | --- | --- | --- | --- | --- | --- | --- |
| 0.26 µg/mL (≈ 0.396 µM) | CCCCCC[C@H]1OC(=O)CNC(=O)[C@H]([C@H](C)O)NC(=O)[C@H](CO)NC(=O)[C@H]([C@H](C)CC)NC(=O)[C@H](CC(C)C)N(C)C(=O)[C@@H]1C | Active | 0.05% | 31 | 68% | 8.2 µg/mL (≈ 12.5 µM) |  |  |  |  |  |  |  |
| 0.14 µg/mL (≈ 0.39 µM) | CCN1CCN(c2cc3c(cc2F)c(=O)c(C(=O)O)cn3C2CC2)CC1 [ENROFLOXACIN] | Active | 0.22% | 2 | 89% |  |  |  | 0.29 µg/mL (≈ 0.807 µM) |  |  |  |  |
| 3.6 µg/mL (≈ 3.15 µM) | CC(C)C[C@@H]1NC(=O)[C@H](CCCN)NC(=O)[C@H](C(C)C)NC(=O)[C@@H]2CCCN2C(=O)[C@@H](Cc2ccccc2)NC(=O)[C@H](CC(C)C)NC(=O)[C@H](CCCN)NC(=O)[C@H](C(C)C)NC(=O)[C@@H]2CCCN2C(=O)[C@@H](Cc2ccccc2)NC1=O [GRAMICIDIN S] (cyclo(L[dF]PV[Orn]L[dF]PV[Orn])) | Active |  | 2 |  | 7.1 µg/mL (≈ 6.22 µM) |  |  |  | 98% | 0.16% |  |  |

Second part, the compound before the results:

| SMILES | MIC [6] | Activity [1] | Activity [2] | Ratio [3] | Activity [4] | MBC [5] | Activity [7] | Activity [8] | MBC [9] | Activity [10] | Activity [11] | Activity [12] | Activity [13] |
| --- | --- | --- | --- | --- | --- | --- | --- | --- | --- | --- | --- | --- | --- |
| CC(=O)NC(C)(C)C(=O)N1CCC[C@H]1C(=O)NC(C)(C)C(=O)N[C@@H](C)C(=O)NC(C)(C)C(=O)N[C@@H](C)C(=O)N[C@@H](CCC(N)=O)C(=O)NC(C)(C)C(=O)N[C@H](C(=O)NC(C)(C)C(=O)NCC(=O)N[C@@H](CC(C)C)C(=O)NC(C)(C)C(=O)N1CCC[C@H]1C(=O)N[C@H](C(=O)NC(C)(C)C(=O)NC(C)(C)C(=O)N[C@@H](CCC(=O)O)C(=O)N[C@@H](CCC(N)=O)C(=O)N[C@H](CO)Cc1ccccc1)C(C)C)C(C)C [ALAMETHICIN] | 12.3 µg/mL (≈ 6.26 µM) | Active |  | 2 |  | 49.1 µg/mL (≈ 25 µM) | 31% | 0% |  |  |  |  |  |
| CC(C)CCCCCCCCC[C@@H]1CC(=O)N[C@@H](CCC(=O)O)C(=O)N[C@@H](CC(C)C)C(=O)N[C@H](CC(C)C)C(=O)N[C@@H](C(C)C)C(=O)N[C@@H](CC(=O)O)C(=O)N[C@H](CC(C)C)C(=O)N[C@@H](CC(C)C)C(=O)O1 [SURFACTIN] (EL[dL]VD[dL]L; linker N-C via X1) | 25.9 µg/mL (≈ 25 µM) | Active |  | 2 |  | 104 µg/mL (≈ 100 µM) |  |  |  |  |  | 0.08% | 43% |
